Bioassay records from PubChem.
STEP inh: STEP (human) phosphatase inhibition | recombinant STEP, OMFP fluorogenic substrate, fluorescence | AID 588621 | inhibition, % at 20 µM | 360,000 compounds, 0.25% hits;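 active = inhibition at 20 µM, scaled per plate between control wells, above about 37%, limit read from the data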
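Material: STEP (striatal-enriched tyrosine phosphatase) enzyme, cell-free | Medium: 50 mM Bis-Tris pH 6.0 with 2.5 mM DTT and 0.005% Tween 20 | Read-out: Percent inhibition scaled to no-enzyme and uninhibited-enzyme controls, plate-pattern corrected | Signal: Fluorescence read at 480 nm ex / 540 nm em | Times: 20 min reaction, room temperature, in the dark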
LMPTP inh: LMPTP (human) inhibition | 360,000 compounds, 0.22% hits | recombinant LMPTP-A, OMFP fluorogenic substrate, fluorescence intensity | inhibition, % at 20 µM | AID 651560 | P24666;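 active = compounds that cut the enzyme signal by at least half of the control window in the single-dose screen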
Target sequence (P24666 whole entry, looked up): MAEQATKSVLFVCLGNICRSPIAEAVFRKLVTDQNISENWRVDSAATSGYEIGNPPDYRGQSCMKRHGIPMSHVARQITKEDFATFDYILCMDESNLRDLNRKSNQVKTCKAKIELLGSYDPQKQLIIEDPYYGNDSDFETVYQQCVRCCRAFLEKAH
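Test system – LMPTP-A phosphatase enzyme · Quantity – 0.625 nM LMPTP-A final · Reagent – OMFP substrate, 400 µM final · Dosing – one test concentration per compound, 20 µM, with 3% DMSO overall · Timing – 50 min enzyme reaction at room temperature, protected from light · Detection – fluorescence intensity · Controls – substrate-only low control, DMSO enzyme-plus-substrate high control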
SUMO1-SIM PPI: alters human SUMO1 binding to SIM partners | SUMO1 binding to a labelled peptide, TR-FRET, 1 h | inhibition, % at 20 µM | 360,000 compounds, 0.33% hits | AID 602429; in the data active = inhibition above about 37%
Target sequence (P63165 whole entry, looked up): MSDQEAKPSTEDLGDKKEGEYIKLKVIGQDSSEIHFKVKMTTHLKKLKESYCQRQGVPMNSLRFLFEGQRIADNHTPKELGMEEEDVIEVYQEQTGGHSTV
Scp1 inh: Scp-1 (human) phosphatase inhibition; inhibition, % at 20 µM; 340,000 compounds, 0.88% hits; Recombinant Scp1, phosphopeptide, malachite green phosphate absorbance; Q9GZU7;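 active = inhibition above about 50% at 20 µM, limit read from the data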
Target sequence (Q9GZU7 76-261 limits assumed): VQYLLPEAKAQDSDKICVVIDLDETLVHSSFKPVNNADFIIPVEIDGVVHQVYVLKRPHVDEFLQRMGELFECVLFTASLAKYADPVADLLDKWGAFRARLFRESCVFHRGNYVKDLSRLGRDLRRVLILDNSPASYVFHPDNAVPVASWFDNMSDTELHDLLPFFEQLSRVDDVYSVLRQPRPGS
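Material – SCP-1 phosphatase catalytic domain, residues 76-261 · Buffer or medium – Acidic Tris acetate buffer with magnesium and detergent · Also added – Phospho 17-mer peptide substrate · Compound – single 20 µM dose, 1% DMSO · Times – 45 min room-temperature reaction, 5 min colour, 30 min stabiliser · Technique – Phosphate-binding colour reagent, absorbance read at 630 nm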
FAS-TE inh: blocks the thioesterase domain of human fatty acid synthase; recombinant FAS-TE, OMFH fluorogenic substrate, fluorescence endpoint; inhibition, % at 15 µM; 360,000 compounds, 0.67% hits;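 active = compounds whose normalised, plate-corrected inhibition of enzyme fluorescence in the single-dose primary screen is 50% or more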
Scp-1 conf: Scp-1 (human) inhibition, single-dose confirmed; 2,500 compounds, 61% hits; AID 540281; recombinant SCP-1 catalytic domain, phosphate release, malachite green absorbance; inhibition, % at 20 µM; shares compounds with Scp1 inh
Scp-1 MG ctr: colorimetric interference in Scp-1 counter-screen; shares compounds with Scp1 inh; Colorimetric interference counterscreen, malachite green absorbance 630 nm; apparent inhibition (interference), % at 20 µM; 2,500 tested, under 10 active;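 note: compounds added after enzyme reaction finished so only phosphate colour detection is probed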
Scp1 DSF: validation of human Scp-1 inhibitors by thermal shift binding. shares compounds with Scp1 inh. 1,500 compounds, 25% hits. Recombinant SCP1, Sypro Orange thermal shift Tm. AID 540329. thermal shift relative to vanadate control, % at 40 µM;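 active = substances whose mean melting-temperature shift, as a percentage of the reference inhibitor's shift, reaches about 5.3%, limit read from the data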
Each line names hits and unclear results; the compound was inactive in the other large screens (follow-up assays come after a bar, where shown). This is a sample that favours compounds with a hit; in the whole collection about 1.9% have one here.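 Rule for the calls, unless noted: active = inhibition of at least 30% at 20 µM; inactive = the rest.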

Cc1cccc(NC(=O)CN2C(=O)N/C(=C\c3cccn3-c3cccc(C(=O)O)c3)C2=O)c1	none
CC(C)Cn1c(N)c(C(=O)COC(=O)C2CC(=O)N(c3ccc4c(c3)OCCO4)C2)c(=O)n(C)c1=O (configuration not stated)	none
Cc1ccc(C2C(C(=O)O)c3ccccc3C(=O)N2C)o1 (configuration not stated)	none
NC(=O)c1cc(N2C(=O)C=CC2=O)ccc1Cl	none
C=CCn1c(CCc2cc(C(C)(C)C)c(O)c(C(C)(C)C)c2)n[nH]c1=S	none
CCCCN(CCCC)S(=O)(=O)c1ccc(NC(=O)Cc2cccs2)cc1	Scp1 inh 54 | Scp-1 conf 58 | Scp-1 MG ctr inactive | Scp1 DSF 7.6
Cn1cc(Cc2ccc(C(=O)N3CCOCC3)cn2)c2ccccc21	none (no result: Scp1 inh)
Cc1ccc(NS(=O)(=O)c2cccc3nsnc23)cc1	none
COc1cc(/C=N/n2c(-c3ccccc3)n[nH]c2=S)cc(OC)c1O	none
O=c1oc(-c2cccnc2)nc2ccccc12	none
Cc1nnc(NC(=O)CCSCCC(=O)Nc2nnc(C)s2)s1	Scp1 inh 81.7 | Scp-1 conf 74.3 | Scp-1 MG ctr inactive | Scp1 DSF inactive
Cc1ccc(-n2c(=O)c3cc4c(=O)n(-c5ccc(C)c(C)c5)c(=O)c4c(C(=O)c4ccc(C(=O)O)cc4)c3c2=O)cc1C	STEP inh 96.6, LMPTP inh 83.2, SUMO1-SIM PPI 89.8, Scp1 inh 90.9 | Scp-1 conf 74.6 | Scp-1 MG ctr inactive | Scp1 DSF 10.4
C[C@@]12C(=O)Nc3ccc(F)cc3C(=O)N1[C@H]1c3cc(Br)ccc3OC[C@@H]1[C@@H]2c1ccccc1	FAS-TE inh 89
C/C(=N\NC(=O)c1cc(O)cc(O)c1)c1ccc(NC(=O)Cc2ccccc2)cc1	STEP inh 98, LMPTP inh 69, SUMO1-SIM PPI 78, Scp1 inh 87
CCC(C(=O)Nc1c(C)cccc1C)n1c(-c2ccc(=O)[nH]c2)nc2ccccc21 (configuration not stated)	none (no result: STEP inh, Scp1 inh, FAS-TE inh)
O=C1NC(=S)N/C1=C\c1ccccc1OCc1ccc(C(=O)O)cc1	none
O=C(O)CCCn1c(O)c(C=C2N=c3ccccc3=N2)sc1=S	none
CSCCC(C(=O)Nc1c(C)cccc1C)n1c(COc2ccc(C)cc2)nc2ccccc21 (configuration not stated)	none (no result: STEP inh, Scp1 inh, FAS-TE inh)
Cc1ccc2[nH]c(O)c(N=NC(=O)c3ccc(NS(=O)(=O)c4cccs4)cc3)c2c1	STEP inh 58, Scp1 inh 100 | Scp-1 conf 58 | Scp-1 MG ctr inactive | Scp1 DSF inactive
COc1cccc(C(=O)OCC(=O)NC23CC4CC(CC(C4)C2)C3)c1	none
Cc1ccc(C(=O)NCCN2CCC(n3c(=O)[nH]c4ccccc43)CC2)cc1C	none (no result: STEP inh, Scp1 inh)
CSCC[C@H](NS(=O)(=O)c1ccc(C(C)=O)cc1)c1nnc2ccccn12	STEP inh 54.9, Scp1 inh 61.2 | Scp-1 conf 63.9 | Scp-1 MG ctr inactive | Scp1 DSF inactive
CC(C)CNC(=S)N1CCN(C(c2ccccc2)c2ccccc2)CC1	none
Cc1cc(C(=O)COc2ccc3ccc(=O)oc3c2)c(C)n1Cc1cccs1	Scp1 inh 66.2 | Scp-1 conf 52.8 | Scp-1 MG ctr inactive | Scp1 DSF inactive
COc1ccc([C@@H]2[C@@H]3C(=O)N(C(C)(C)C)C(=O)[C@@H]3[C@]3(Cc4ccccc4)C(=O)N(c4cccc(C)c4)C(=O)N23)cc1	none
Cc1c(Cl)cnn1CC(=O)NC1C(=O)N2C(C(=O)O)=C(CSc3nnnn3C)CSC12 (configuration not stated)	none
O=C(Nc1ccc2c(c1)OCO2)C1Cc2c(-c3ccccc3Oc3ccccc3)ccnc2O1 (configuration not stated)	none (no result: Scp1 inh)
O=C(O)c1ccc(COc2ccccc2/C=C2/NC(=O)N(c3cccc(Cl)c3)C2=O)cc1	Scp1 inh 66 | Scp-1 conf 65 | Scp-1 MG ctr inactive | Scp1 DSF inactive
Cc1cc(Cl)c(S(=O)(=O)NC(C(=O)O)C(C)C)cc1OCC(=O)NC1CCCCC1 (configuration not stated)	Scp1 inh 54.5 | Scp-1 conf 43.4 | Scp-1 MG ctr inactive | Scp1 DSF inactive
O=[N+]([O-])c1cc(S(=O)(=O)Nc2ccccc2)ccc1Nc1ccccc1	Scp1 inh 61.0 | Scp-1 conf inactive | Scp-1 MG ctr inactive
O=[N+]([O-])c1cccn2cc(-c3ccc(Br)cc3)nc12	STEP inh 55.6, Scp1 inh 107.2 | Scp-1 conf 85.8 | Scp-1 MG ctr inactive | Scp1 DSF 8.2
O=C(CN1C(=O)C2CCCCC2C1=O)Nc1ccccc1N1CCCC1 (configuration not stated)	Scp1 inh 62 | Scp-1 conf inactive | Scp-1 MG ctr inactive
Cc1cc(C(=O)N/N=C/c2ccc(-c3cccc(Br)c3)o2)n[nH]1	none
Nc1nonc1-c1nc2ccccc2n1CC(=O)N/N=C/c1ccc(-c2cccc(C(=O)O)c2)o1	Scp1 inh 72
CC(=O)Nc1ccc(-c2ccc3nnc(C)n3n2)cc1	none
FC(F)(F)c1ccccc1Cc1c(-c2ccco2)nc2ccc(Br)cn12	none (no result: Scp1 inh)
FC(F)(F)c1cnc(C(c2ccccc2)c2ncn[nH]2)c(Cl)c1 (configuration not stated)	Scp1 inh 98 | Scp-1 conf inactive | Scp-1 MG ctr inactive
Cc1ccc(S(=O)(=O)NC(=O)C2(C)CCN2C(=O)Cc2ccc(Cl)cc2Cl)nc1 (configuration not stated)	none (no result: Scp1 inh)
CC[N+](C)(CC)CCC(c1ccccc1)C1CCCCC1 (configuration not stated)	Scp1 inh 96.4 | Scp-1 conf 96.5 | Scp-1 MG ctr inactive | Scp1 DSF inactive
CN(C)/C=C/C=C1C(=O)CCCC1=O	Scp1 inh 58 | Scp-1 conf 49 | Scp-1 MG ctr inactive | Scp1 DSF inactive
Cc1ccc[n+](CC(=O)Nc2cc(C(F)(F)F)ccc2N2CCOCC2)c1	Scp1 inh 55 | Scp-1 conf inactive | Scp-1 MG ctr inactive
COc1ccc(NC(=O)CS(=O)CC(=O)Nc2ccc(NC(C)=O)cc2)cc1 (configuration not stated)	STEP inh 40.7, Scp1 inh 79.3 | Scp-1 conf 67.8 | Scp-1 MG ctr inactive | Scp1 DSF inactive
COc1ccc2nc(Nc3nc(CSc4nnnn4-c4ccccc4)cc(=O)[nH]3)nc(C)c2c1	Scp1 inh 83 | Scp-1 conf inactive | Scp-1 MG ctr inactive
O=C(O)c1ccc(-n2c(=O)c3ccccc3c3ccccc3c2=O)cc1	none
